pIC50: −log10 of the molar value.
Experiments:
Rattus norvegicus [1] = species: Rattus norvegicus; assay: (§1) The compound was tested for % control of serum cholesterol in cholesterol; type: functional
How it was run: (§2)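 Male Sprague-Dawley rats (100–110 g), groups of 10, fed synthetic diet with 1% cholesterol; compound mixed into diet to give the stated daily dose (mg/kg) for 7 days. Serum from jugular bleed under anesthesia; VLDL+LDL separated from HDL by PEG-8000 precipitation in glycine buffer pH 9; values expressed as % of cholesterol-fed control; one-way design, LSD comparison.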

[2] = molecular target: T1, Sterol O-acyltransferase 1 (Rattus norvegicus) (UniProt O70536); assay: Inhibition of Fu5AH Acyl coenzyme A:cholesterol acyltransferase at the concentration of 10 ug/mL
T1 sequence (whole entry): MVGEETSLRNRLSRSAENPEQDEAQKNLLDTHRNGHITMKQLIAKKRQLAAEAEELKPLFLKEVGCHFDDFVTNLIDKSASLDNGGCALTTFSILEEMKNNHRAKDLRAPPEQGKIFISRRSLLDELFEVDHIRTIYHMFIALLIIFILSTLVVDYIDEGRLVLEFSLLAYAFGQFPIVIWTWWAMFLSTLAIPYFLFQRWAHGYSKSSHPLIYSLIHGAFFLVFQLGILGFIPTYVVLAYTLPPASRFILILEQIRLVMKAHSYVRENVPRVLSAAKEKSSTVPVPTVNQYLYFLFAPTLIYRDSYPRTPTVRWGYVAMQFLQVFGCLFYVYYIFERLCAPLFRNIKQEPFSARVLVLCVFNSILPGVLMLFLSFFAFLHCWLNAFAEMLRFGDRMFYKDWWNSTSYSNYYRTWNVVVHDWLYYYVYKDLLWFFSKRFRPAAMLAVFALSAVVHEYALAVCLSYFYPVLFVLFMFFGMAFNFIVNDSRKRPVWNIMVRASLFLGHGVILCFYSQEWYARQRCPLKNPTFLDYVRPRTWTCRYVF

[3] = molecular target: T2, Sterol O-acyltransferase 1 (Rattus norvegicus, UniProt O70536); assay: In vitro inhibition of Fu5AH acyl coenzyme A:cholesterol acyltransferase.
T2 sequence (O70536 whole entry): T1 sequence (whole entry)

Rattus norvegicus [4] = species: Rattus norvegicus; assay: as §1; type: functional; how it was run: as §2; remark: listed apart in the source
Rattus norvegicus [5] = species: Rattus norvegicus; assay: as §1; type: functional; how it was run: as §2; remark: listed apart in the source
[6] = molecular target: T1, Sterol O-acyltransferase 1 (Rattus norvegicus); assay: (§3) Serum lipoprotein cholesterol in Cholesterol-fed rats Treated with ACAT inhibitor, after two weeks; type: functional
How it was run: (§4)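 Rats fed 1% cholesterol diet for one week, then for a second week the same diet with inhibitor in feed at 20 mg/kg/day, or the synthetic diet without cholesterol. 5 rats per group. Serum HDL, VLDL/LDL (PEG-8000 precipitation, glycine pH 9) and total cholesterol measured at day 7 and […].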

[7] = molecular target: T1, Sterol O-acyltransferase 1 (Rattus norvegicus); assay: (§5) Serum lipoprotein cholesterol in Cholesterol-fed rats Treated with ACAT inhibitor, after one week; type: functional; how it was run: as §4
Rattus norvegicus [8] = species: Rattus norvegicus; assay: (§6) Serum lipoprotein cholesterol fed rats dieted or both weeks, after one week; type: functional, organism-based; how it was run: as §4
[9] = molecular target: T1, Sterol O-acyltransferase 1 (Rattus norvegicus); assay: as §5; type: functional; how it was run: as §4; remark: listed apart in the source
[10] = molecular target: T1, Sterol O-acyltransferase 1 (Rattus norvegicus); assay: The compound was tested for Serum Lipoprotein cholesterol- (total) (mg/dL) concentrations in Cholesterol-fed rats Treated with ACAT inhibitor; type: functional; how it was run: as §4
[11] = molecular target: T1, Sterol O-acyltransferase 1 (Rattus norvegicus); assay: as §3; type: functional; how it was run: as §4; remark: listed apart in the source
Rattus norvegicus [12] = species: Rattus norvegicus; assay: (§7) Serum lipoprotein cholesterol fed rats dieted or both weeks, after two weeks; type: functional, organism-based; how it was run: as §4
Rattus norvegicus [13] = species: Rattus norvegicus; assay: (§8) Percent control of serum cholesterol in cholesterol; type: functional; parameters: concentration or dose not given beside the values; how it was run: as §2
[14] = molecular target: T1, Sterol O-acyltransferase 1 (Rattus norvegicus); assay: as §5; type: functional; how it was run: as §4; remark: listed apart in the source
Rattus norvegicus [15] = species: Rattus norvegicus; assay: as §1; type: functional; how it was run: as §2; remark: listed apart in the source
Rattus norvegicus [16] = species: Rattus norvegicus; assay: as §1; type: functional; how it was run: as §2; remark: listed apart in the source
Rattus norvegicus [17] = species: Rattus norvegicus; assay: as §8; type: functional; parameters: concentration or dose not given beside the values; how it was run: as §2; remark: listed apart in the source
[18] = molecular target: T1, Sterol O-acyltransferase 1 (Rattus norvegicus); assay: The compound was tested for Serum Lipoprotein cholesterol- (HDL) (mg/dL) concentrations in Cholesterol-fed rats Treated with ACAT inhibitor; type: functional; how it was run: as §4
Rattus norvegicus [19] = species: Rattus norvegicus; assay: as §6; type: functional, organism-based; how it was run: as §4; remark: listed apart in the source
[20] = molecular target: T1, Sterol O-acyltransferase 1 (Rattus norvegicus); assay: (§9) Serum lipoprotein cholesterol diet containing ACAT inhibitor, after one week; type: functional; how it was run: as §4
[21] = molecular target: T1, Sterol O-acyltransferase 1 (Rattus norvegicus); assay: as §3; type: functional; how it was run: as §4; remark: listed apart in the source
Rattus norvegicus [22] = species: Rattus norvegicus; assay: Serum lipoprotein cholesterol fed rats dieted for both weeks, after two weeks; type: functional, organism-based; how it was run: as §4
[23] = molecular target: T1, Sterol O-acyltransferase 1 (Rattus norvegicus); assay: as §9; type: functional; how it was run: as §4; remark: listed apart in the source
Rattus norvegicus [24] = species: Rattus norvegicus; assay: as §1; type: functional; how it was run: as §2; remark: listed apart in the source
[25] = molecular target: T1, Sterol O-acyltransferase 1 (Rattus norvegicus); assay: (§10) Serum lipoprotein cholesterol diet containing ACAT inhibitor, after two weeks; type: functional; how it was run: as §4
[26] = molecular target: T1, Sterol O-acyltransferase 1 (Rattus norvegicus); assay: The compound was tested for Serum Lipoprotein cholesterol- (VLDL+LDL) (mg/dL) concentrations in Cholesterol-fed rats Treated with ACAT inhibitor; type: functional; how it was run: as §4
Rattus norvegicus [27] = species: Rattus norvegicus; assay: as §8; type: functional; parameters: concentration or dose not given beside the values; how it was run: as §2; remark: listed apart in the source
Rattus norvegicus [28] = species: Rattus norvegicus; assay: Serum lipoprotein cholesterol fed rats dieted for both weeks, after one week; type: functional, organism-based; how it was run: as §4
Rattus norvegicus [29] = species: Rattus norvegicus; assay: as §1; type: functional; how it was run: as §2; remark: listed apart in the source
Rattus norvegicus [30] = assay: The compound was tested for % absorption of cholesterol in Cholesterol-Fed rats dosed at 20 mg/kg of body weight per day.; type: functional, organism-based; parameters: dose 20 mg/kg
How it was run: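 Zilversmit dual-isotope plasma ratio method in rats fed cholesterol diet ± compound in feed at 20 mg/kg/day. After one week, [3H]cholesterol given iv and [14C]cholesterol by oral gavage. Blood sampled on days 4, 7 and 9 after label; % oral cholesterol absorbed averaged over the 3 days per rat; one-way design.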

Rattus norvegicus [31] = species: Rattus norvegicus; assay: as §7; type: functional, organism-based; how it was run: as §4; remark: listed apart in the source
[32] = molecular target: T1, Sterol O-acyltransferase 1 (Rattus norvegicus); assay: as §9; type: functional; how it was run: as §4; remark: listed apart in the source
Rattus norvegicus [33] = species: Rattus norvegicus; assay: as §1; type: functional; how it was run: as §2; remark: listed apart in the source
[34] = molecular target: T1, Sterol O-acyltransferase 1 (Rattus norvegicus); assay: as §10; type: functional; how it was run: as §4; remark: listed apart in the source

With C=CCCCCn1c2c(c(=O)n3nc(-c4ccccc4)cc13)CN(C1CCCCC1)C2=O the Control (Rattus norvegicus [1]) was 114%, the inhibition [2] was 93% and the pIC50 [3] was 4.99. It also gave a Control (Rattus norvegicus [4]) of 95% and a Control (Rattus norvegicus [5]) of 79%.
O=C(Cn1c2c(c(=O)n3nc(-c4ccc(Cl)cc4)cc13)CN(C1CCCCC1)C2=O)c1ccccc1 showed a Serum lipoprotein cholesterol [6] of 50.3, a Serum lipoprotein cholesterol [7] of 52.9 and a Serum lipoprotein cholesterol (Rattus norvegicus [8]) of 77.8. It also gave a Serum lipoprotein cholesterol [9] of 130, a Serum lipoprotein cholesterol [10] of 118 and a Serum lipoprotein cholesterol [11] of 106. The Serum lipoprotein cholesterol (Rattus norvegicus [12]) was 91.9, the Control (Rattus norvegicus [13]) was 85% and the Serum lipoprotein cholesterol [14] was 182. It also gave a Control (Rattus norvegicus [15]) of 81%, a Control (Rattus norvegicus [16]) of 130% and an inhibition [2] of 85%. The Control (Rattus norvegicus [17]) was 40%, the Serum lipoprotein cholesterol [18] was 76.4 and the Serum lipoprotein cholesterol (Rattus norvegicus [19]) was 68.8. The Serum lipoprotein cholesterol [20] was 184, the Serum lipoprotein cholesterol [21] was 56.1 and the Serum lipoprotein cholesterol (Rattus norvegicus [22]) was 144. For the same compound, the Serum lipoprotein cholesterol [23] was 65.8, the pIC50 [3] was 5.52 and the Control (Rattus norvegicus [24]) was 32%. It also gave a Serum lipoprotein cholesterol [25] of 108, a Serum lipoprotein cholesterol [26] of 41.8 and a Control (Rattus norvegicus [27]) of 134%. The Serum lipoprotein cholesterol (Rattus norvegicus [28]) was 146, the Control (Rattus norvegicus [29]) was 84% and the Absorption (Rattus norvegicus [30]) was 27%. The Serum lipoprotein cholesterol (Rattus norvegicus [31]) was 52.2, the Serum lipoprotein cholesterol [32] was 119 and the Control (Rattus norvegicus [5]) was 37%. For the same compound, the Control (Rattus norvegicus [33]) was 141% and the Serum lipoprotein cholesterol [34] was 32.6.
